# In PubChem BioAssay AID504486 (The Scripps Research Institute Molecular Screening Center, 2011):
# The source made the active and inactive calls.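 How the source made its calls: active means mass spectrometry shows covalent labeling of the catalytic serine in PAFAH2, a platelet-activating factor hydrolase; inactive means no covalent labeling of that serine detected.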
# Molecular target: Platelet-activating factor acetylhydrolase 2, cytoplasmic (Homo sapiens) (UniProt Q99487)
# Assay: PAFAH2 active-site binding mode – biophysical, LC-MS/MS, purified enzyme, mechanism study for PAFAH2 inhibitor project, late-stage follow-up (AID 504486)
# Conditions: purified PAFAH2, LC-MS/MS active-site serine labeling
# How it was run: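 System: purified human recombinant PAFAH2 enzyme. Compound: single dose, 200 µM final inhibitor, DMSO vehicle. Schedule: 30 min compound exposure at room temperature. Measured by: LC-MS/MS peptide mapping of serine adduct. Evaluation: active-site serine covalent modification, yes or no. Benchmarks: DMSO-only enzyme sample.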
compound,measurement,value
O=C(N1CCCC1)n1ncc(-c2ccc(-c3ccccc3)cc2)n1,outcome,active
